# Tests used:
# Format in all cases: functional
# SR = assay: Growth inhibition of human SR cells incubated for 48 hrs by sulforhodamine B assay
# Procedure, shortened: (§1)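 NCI DTP 60-line human tumour panel. Dose-response curves were run only for ligands active in the initial 10 µM screen. GI50 (concentration giving 50% of maximal inhibition of proliferation) and TGI (concentration giving total growth inhibition) were derived from these curves.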
# T47D = assay: Growth inhibition of human T47D cells assessed as cell growth at 0.01 uM incubated for 48 hrs by sulforhodamine B assay relative to control; details: read-out: Activity
# M14 = assay: Growth inhibition of human M14 cells assessed as cell growth at 1 uM incubated for 48 hrs by sulforhodamine B assay relative to control; details: read-out: Activity
# A549 = assay: Growth inhibition of human A549/ATCC cells assessed as cell growth at 0.1 uM incubated for 48 hrs by sulforhodamine B assay relative to control; details: read-out: Activity
# Procedure, shortened: (§2)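 NCI Developmental Therapeutics Program NCI60 panel. Compounds that were active in the 10 µM one-dose screen went on to dose–response testing. Growth at each concentration is expressed relative to untreated control (100%). GI50 (concentration giving 50% of maximal inhibition of proliferation) and TGI (concentration giving total growth inhibition) were derived from the curves.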
# SK-OV-3 = assay: Growth inhibition of human SK-OV-3 cells assessed as cell growth at 100 uM incubated for 48 hrs by sulforhodamine B assay relative to control; details: read-out: Activity
# COLO 205 [1] = assay: Growth inhibition of human COLO 205 cells assessed as cell growth at 0.1 uM incubated for 48 hrs by sulforhodamine B assay relative to control; details: read-out: Activity; procedure, shortened: as §2
# SNB-75 = assay: Growth inhibition of human SNB-75 cells assessed as cell growth at 0.01 uM incubated for 48 hrs by sulforhodamine B assay relative to control; details: read-out: Activity
# BT-549 [2] = assay: Growth inhibition of human BT-549 cells incubated for 48 hrs by sulforhodamine B assay; details: for CC50: read-out: LC50 (the source's name); procedure, shortened: as §2
# BT-549 [3] = assay: Growth inhibition of human BT-549 cells assessed as cell growth at 1 uM incubated for 48 hrs by sulforhodamine B assay relative to control; details: read-out: Activity
# Malme-3M [4] = assay: Growth inhibition of human Malme-3M cells assessed as cell growth at 1 uM incubated for 48 hrs by sulforhodamine B assay relative to control; details: read-out: Activity
# CCRF-CEM = assay: Growth inhibition of human CCRF-CEM cells assessed as cell growth at 0.1 uM incubated for 48 hrs by sulforhodamine B assay relative to control; details: read-out: Activity; procedure, shortened: as §2
# NCI-H322M [5] = assay: Growth inhibition of human NCI-H322M cells incubated for 48 hrs by sulforhodamine B assay; details: for CC50: read-out: LC50 (the source's name)
# Procedure, shortened: (§3)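 NCI60 panel at the NCI Developmental Therapeutics Program. Only compounds active in the 10 µM screen went to dose-response testing. GI50, the concentration giving 50% of maximal inhibition of proliferation, and TGI, the concentration giving total growth inhibition, were derived from the dose-response curves.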
# NCI-H322M [6] = assay: Growth inhibition of human NCI-H322M cells assessed as cell growth at 100 uM incubated for 48 hrs by sulforhodamine B assay relative to control; details: read-out: Activity
# A498 = assay: Growth inhibition of human A498 cells assessed as cell growth at 0.1 uM incubated for 48 hrs by sulforhodamine B assay relative to control; details: read-out: Activity; procedure, shortened: as §2
# NCI-H322M [7] = assay: Growth inhibition of human NCI-H322M cells assessed as cell growth at 0.1 uM incubated for 48 hrs by sulforhodamine B assay relative to control; details: read-out: Activity
# LOX IMVI = assay: Growth inhibition of human LOX IMVI cells incubated for 48 hrs by sulforhodamine B assay; procedure, shortened: as §3
# OVCAR-5 [8] = assay: Growth inhibition of human OVCAR-5 cells assessed as cell growth at 100 uM incubated for 48 hrs by sulforhodamine B assay relative to control; details: read-out: Activity
# OVCAR-5 [9] = assay: Growth inhibition of human OVCAR-5 cells incubated for 48 hrs by sulforhodamine B assay; details: for CC50: read-out: LC50 (the source's name); procedure, shortened: as §1
# SF-268 [10] = assay: Growth inhibition of human SF-268 cells assessed as cell growth at 1 uM incubated for 48 hrs by sulforhodamine B assay relative to control; details: read-out: Activity
# CAKI-1 = assay: Growth inhibition of human CAKI-1 cells assessed as cell growth at 1 uM incubated for 48 hrs by sulforhodamine B assay relative to control; details: read-out: Activity; procedure, shortened: as §2
# MCF7 = assay: Growth inhibition of human MCF7 cells assessed as cell growth at 0.01 uM incubated for 48 hrs by sulforhodamine B assay relative to control; details: read-out: Activity
# COLO 205 [11] = assay: Growth inhibition of human COLO 205 cells incubated for 48 hrs by sulforhodamine B assay; procedure, shortened: as §2
# 786-0 = assay: Growth inhibition of human 786-0 cells assessed as cell growth at 0.01 uM incubated for 48 hrs by sulforhodamine B assay relative to control; details: read-out: Activity; procedure, shortened: as §2
# UO-31 = assay: Growth inhibition of human UO-31 cells assessed as cell growth at 0.1 uM incubated for 48 hrs by sulforhodamine B assay relative to control; details: read-out: Activity
# OVCAR-5 [12] = assay: Growth inhibition of human OVCAR-5 cells assessed as cell growth at 1 uM incubated for 48 hrs by sulforhodamine B assay relative to control; details: read-out: Activity
# SF-268 [13] = assay: Growth inhibition of human SF-268 cells assessed as cell growth at 100 uM incubated for 48 hrs by sulforhodamine B assay relative to control; details: read-out: Activity
# SK-MEL-5 = assay: Growth inhibition of human SK-MEL-5 cells assessed as cell growth at 0.1 uM incubated for 48 hrs by sulforhodamine B assay relative to control; details: read-out: Activity
# Malme-3M [14] = assay: Growth inhibition of human Malme-3M cells assessed as cell growth at 0.01 uM incubated for 48 hrs by sulforhodamine B assay relative to control; details: read-out: Activity
# HCT-116 [15] = assay: Growth inhibition of human HCT-116 cells assessed as cell growth at 0.1 uM incubated for 48 hrs by sulforhodamine B assay relative to control; details: read-out: Activity
# HCT-116 [16] = assay: Growth inhibition of human HCT-116 cells assessed as cell growth at 100 uM incubated for 48 hrs by sulforhodamine B assay relative to control; details: read-out: Activity
# MOLT-4 = assay: Growth inhibition of human MOLT-4 cells assessed as cell growth at 0.01 uM incubated for 48 hrs by sulforhodamine B assay relative to control; details: read-out: Activity
# HOP-62 = assay: Growth inhibition of human HOP-62 cells assessed as cell growth at 100 uM incubated for 48 hrs by sulforhodamine B assay relative to control; details: read-out: Activity
# PC-3 [17] = assay: Growth inhibition of human PC-3 cells assessed as cell growth at 0.01 uM incubated for 48 hrs by sulforhodamine B assay relative to control; details: read-out: Activity
# NCI-H23 = assay: Growth inhibition of human NCI-H23 cells incubated for 48 hrs by sulforhodamine B assay; procedure, shortened: as §3
# PC-3 [18] = assay: Growth inhibition of human PC-3 cells incubated for 48 hrs by sulforhodamine B assay; procedure, shortened: as §1
smiles,measurement,setting,value
CCc1ccccc1NC(=O)c1sc2nc3c(cc2c1N)C(=O)CCC3,GI50,SR,0.406 µM
same,LC50,SR,> 100 µM
same,TGI,SR,> 100 µM
same,growth at 0.01 µM,T47D,99%
same,growth at 1 µM,M14,17%
same,growth at 0.1 µM,A549,88%
same,growth at 100 µM,SK-OV-3,-4%
same,growth at 0.1 µM,COLO 205 [1],98%
same,growth at 0.01 µM,SNB-75,73%
same,GI50,BT-549 [2],27.4 µM
same,TGI,BT-549 [2],> 100 µM
same,CC50,BT-549 [2],> 100 µM
same,growth at 1 µM,BT-549 [3],50%
same,growth at 1 µM,Malme-3M [4],50%
same,growth at 0.1 µM,CCRF-CEM,89%
same,TGI,NCI-H322M [5],> 100 µM
same,CC50,NCI-H322M [5],> 100 µM
same,growth at 100 µM,NCI-H322M [6],23%
same,growth at 0.1 µM,A498,72%
same,growth at 0.1 µM,NCI-H322M [7],99%
same,GI50,LOX IMVI,0.645 µM
same,LC50,LOX IMVI,> 100 µM
same,TGI,LOX IMVI,> 100 µM
same,growth at 100 µM,OVCAR-5 [8],7%
same,GI50,OVCAR-5 [9],0.0392 µM
same,TGI,OVCAR-5 [9],> 100 µM
same,CC50,OVCAR-5 [9],> 100 µM
same,growth at 1 µM,SF-268 [10],53%
same,growth at 1 µM,CAKI-1,33%
same,growth at 0.01 µM,MCF7,82%
same,GI50,COLO 205 [11],0.252 µM
same,LC50 (concentration killing 50% of cells),COLO 205 [11],> 100 µM
same,TGI,COLO 205 [11],19.8 µM
same,growth at 0.01 µM,786-0,90%
same,growth at 0.1 µM,UO-31,85%
same,growth at 1 µM,OVCAR-5 [12],50%
same,growth at 100 µM,SF-268 [13],12%
same,growth at 0.1 µM,SK-MEL-5,82%
same,growth at 0.01 µM,Malme-3M [14],100%
same,growth at 0.1 µM,HCT-116 [15],99%
same,growth at 100 µM,HCT-116 [16],6%
same,growth at 0.01 µM,MOLT-4,102%
same,growth at 100 µM,HOP-62,-22%
Cc1ccc(NC(=O)c2sc3nc4c(cc3c2N)C(=O)CCC4)cc1C,GI50,SR,0.499 µM
same,LC50,SR,> 100 µM
same,TGI,SR,26.8 µM
same,growth at 0.01 µM,T47D,98%
same,growth at 1 µM,M14,22%
same,growth at 0.1 µM,A549,98%
same,growth at 100 µM,SK-OV-3,8%
same,growth at 0.1 µM,COLO 205 [1],98%
same,growth at 0.01 µM,SNB-75,78%
same,TGI,BT-549 [2],> 100 µM
same,CC50,BT-549 [2],> 100 µM
same,growth at 1 µM,BT-549 [3],49%
same,growth at 1 µM,Malme-3M [4],24%
same,growth at 0.1 µM,CCRF-CEM,97%
same,GI50,NCI-H322M [5],0.975 µM
same,TGI,NCI-H322M [5],> 100 µM
same,CC50,NCI-H322M [5],> 100 µM
same,growth at 100 µM,NCI-H322M [6],37%
same,growth at 0.1 µM,A498,78%
same,growth at 0.1 µM,NCI-H322M [7],94%
same,GI50,LOX IMVI,0.716 µM
same,LC50,LOX IMVI,> 100 µM
same,TGI,LOX IMVI,> 100 µM
same,growth at 100 µM,OVCAR-5 [8],31%
same,GI50,OVCAR-5 [9],2.29 µM
same,TGI,OVCAR-5 [9],> 100 µM
same,CC50,OVCAR-5 [9],> 100 µM
same,growth at 1 µM,SF-268 [10],57%
same,growth at 1 µM,CAKI-1,41%
same,growth at 0.01 µM,MCF7,89%
same,GI50,COLO 205 [11],0.272 µM
same,LC50 (concentration killing 50% of cells),COLO 205 [11],≥ 100 µM
same,TGI,COLO 205 [11],11.4 µM
same,growth at 0.01 µM,786-0,98%
same,growth at 0.1 µM,UO-31,81%
same,growth at 1 µM,OVCAR-5 [12],66%
same,growth at 100 µM,SF-268 [13],14%
same,growth at 0.1 µM,SK-MEL-5,90%
same,growth at 0.01 µM,Malme-3M [14],96%
same,growth at 0.1 µM,HCT-116 [15],90%
same,growth at 100 µM,HCT-116 [16],8%
same,growth at 0.01 µM,MOLT-4,103%
same,growth at 100 µM,HOP-62,28%
CCc1cccc(C)c1NC(=O)c1sc2nc3c(cc2c1N)C(=O)CCC3,growth at 0.01 µM,PC-3 [17],94%
same,GI50,SR,0.403 µM
same,LC50,SR,> 100 µM
same,TGI,SR,≥ 100 µM
same,growth at 0.01 µM,T47D,97%
same,growth at 1 µM,M14,17%
same,growth at 0.1 µM,A549,93%
same,growth at 0.1 µM,COLO 205 [1],102%
same,growth at 0.01 µM,SNB-75,73%
same,growth at 1 µM,Malme-3M [4],31%
same,growth at 0.1 µM,CCRF-CEM,90%
same,TGI,NCI-H322M [5],> 100 µM
same,CC50,NCI-H322M [5],> 100 µM
same,growth at 100 µM,NCI-H322M [6],21%
same,growth at 0.1 µM,A498,72%
same,growth at 0.1 µM,NCI-H322M [7],91%
same,GI50,LOX IMVI,0.724 µM
same,LC50,LOX IMVI,> 100 µM
same,TGI,LOX IMVI,> 100 µM
same,growth at 100 µM,OVCAR-5 [8],30%
same,GI50,OVCAR-5 [9],2.6 µM
same,TGI,OVCAR-5 [9],> 100 µM
same,CC50,OVCAR-5 [9],> 100 µM
same,GI50,NCI-H23,0.733 µM
same,LC50 (50% lethal concentration),NCI-H23,> 100 µM
same,TGI,NCI-H23,> 100 µM
same,growth at 1 µM,SF-268 [10],54%
same,growth at 1 µM,CAKI-1,31%
same,growth at 0.01 µM,MCF7,83%
same,GI50,COLO 205 [11],0.278 µM
same,GI50,PC-3 [18],0.454 µM
same,TGI,PC-3 [18],> 100 µM
same,CC50,PC-3 [18]; read-out: LC50 (the source's name),> 100 µM
same,growth at 0.01 µM,786-0,86%
same,growth at 0.1 µM,UO-31,82%
same,growth at 1 µM,OVCAR-5 [12],59%
same,growth at 100 µM,SF-268 [13],5%
same,growth at 0.1 µM,SK-MEL-5,89%
same,growth at 0.01 µM,Malme-3M [14],96%
same,growth at 0.1 µM,HCT-116 [15],96%
same,growth at 100 µM,HCT-116 [16],4%
same,growth at 0.01 µM,MOLT-4,98%
same,growth at 100 µM,HOP-62,28%
